# Measurements as given in paper PMC9386786 (Cell metabolism, 2022).
# Where two headings read alike, the source gives them in different places.
# B1: GDF15 protein: Growth differentiation factor 15, circulating secretory protein (protein, UniProt Q99988 195-308, looked up)
# Growth/differentiation factor …: ARARNGDHCPLGPGRCCRLHTVRASLEDLGWADWVLSPREVQVTMCIGACPSQFRAANMHAQIKTSLHRLKPDTVPAPCCVPASYNPMVLIQKTDTGVSLQTYDDLLAKDCHCI
# How the values were obtained:
# [1] = tested on: hepatic Gdf15 and Fgf21 mRNAs, serum GDF15 and FGF21; test: Hepatokine levels after intraperitoneal administration in WT C57BL/6J mice; type: in vivo, mouse
# Method in brief: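 WT mice received test compound ip at 2 mg/kg. For fasting/refeeding, mice were fed, fasted 24 h, or refed 2 h after a 24 h fast, and were injected 3 h before dissection. For exercise, mice ran to exhaustion on a 10°-sloped shock treadmill and were sampled before, immediately after, or 3 h after running, with food and water available. Poly(I:C) was given ip at 10 mg/kg. Hepatic mRNA was measured by RT-qPCR (Hprt-normalized) and serum GDF15/FGF21 by ELISA.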
# CNOT6 = CNOT6 (Homo sapiens, UniProt Q9ULM6); test: Gel-based deadenylase assay, CNOT6; type: biochemical; conditions: compared to CNOT6L
# Method in brief: (§1)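 Enzymes were expressed in and purified from E. coli BL21: the human CNOT6 catalytic domain (aa 153–557) and full-length human CNOT7 and CNOT8. Each enzyme (2.5 μM final) was preincubated with inhibitor at the indicated concentrations for 1 h at 37 °C. 5′-FITC-labelled poly(A)20 RNA (50 nM final) was then added for 1.5 h at 37 °C, and deadenylation was resolved on gel.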
# CNOT7 = CNOT7 (Homo sapiens, UniProt Q9UIV1); test: Gel-based deadenylase assay, CNOT7; type: biochemical
# Method in brief: as §1
# CNOT8 = CNOT8 (Homo sapiens, UniProt Q9UFF9); test: Gel-based deadenylase assay, CNOT8; type: biochemical
# Method in brief: as §1
# [2] = tested on: Gdf15 and Fgf21 mRNAs in primary hepatocytes; test: Hepatokine mRNA levels in mouse primary hepatocytes; type: cell-based; conditions: for EC50: Mus musculus, Hepatocyte
# Method in brief: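 Hepatocytes were isolated from 8-week-old male mice by portal vein perfusion and collagenase digestion, Percoll-purified, plated on collagen I, and cultured in William's E medium. Huh7 cells were grown in DMEM with 10% FBS. Cells were exposed to test compound at graded concentrations and for various times. mRNAs were quantified by RT-qPCR, normalized to Hprt (mouse) or GAPDH (human); n = 3 per group. EC50 was derived from the concentration–response curves.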
# [3] = tested on: GDF15 and FGF21 mRNAs in Huh7 cells; test: Hepatokine mRNA and protein levels in Huh7 cells; type: cell-based, human; conditions: for EC50: Homo sapiens
# [4] = tested on: GDF15 and FGF21 mRNAs in primary hepatocytes and Huh7 cells; test: mRNA stability assay with actinomycin D; type: cell-based; conditions: with actinomycin D 5 μg/mL; iD1 5 μM
# Method in brief: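 Mouse primary hepatocytes and Huh7 cells were treated with actinomycin D (5 μg/mL) plus DMSO vehicle or test compound (5 μM in hepatocytes) for a time course. Before actinomycin D, Huh7 cells were pretreated with Wy-14643 (200 μM, 6 h) to induce FGF21 mRNA. Transcripts were measured by RT-qPCR, normalized to Hprt or GAPDH, and expressed as percent of the initial level. Half-lives were fitted by first-order decay; n = 3.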
# [5] = tested on: promoter activity of GDF15 and FGF21 genes; test: Promoter luciferase reporter assay in Huh7 cells; type: cell-based, human
# Method in brief: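 Human GDF15 or FGF21 promoters were PCR-amplified from Huh7 genomic DNA and placed upstream of firefly luciferase; a promoter-less construct served as control. Constructs (50–100 ng) were lipofected into Huh7 cells with a Renilla luciferase (TK) control, and cells were treated with vehicle or test compound. Firefly activity was read by dual-luciferase assay and normalized to Renilla.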
# [6] = tested on: 3' UTRs of human GDF15 and FGF21 and mouse Gdf15 and Fgf21 mRNAs; test: 3' UTR luciferase assay in Huh7 cells; type: cell-based
# Method in brief: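 Human GDF15/FGF21 3′UTRs (amplified from Huh7 cDNA) and mouse Gdf15/Fgf21 3′UTRs (from WT mouse liver cDNA) were cloned downstream of the firefly luciferase coding region. These plasmids (50–100 ng) were lipofected into Huh7 cells together with a Renilla luciferase (TK) control. Firefly and Renilla activities were measured by dual-luciferase assay, and firefly signal was normalized to Renilla to correct for transfection efficiency.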
# [7] = tested on: translation of Gdf15 and Fgf21 mRNAs in liver; test: Polysome profiling of livers of treated mice; type: in vivo, mouse
# WT mice [8] = test: Food intake and body weight after a single administration in mice; type: in vivo, mouse; conditions: for ED50: Mus musculus, ip
# [9] = tested on: neurons in NTS, AP and PVN; test: c-Fos immunofluorescence in the brain; type: in vivo, mouse
# WT mice [10] = test: Oxygen consumption and RER; type: in vivo, mouse
# Method in brief: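 WT mice received a single ip injection of vehicle or test compound (2 mg/kg). They were then housed singly on a 12 h light/dark cycle, either fed or food-deprived. VO2 and VCO2 were recorded at 25 °C by indirect calorimetry, and dark- and light-cycle averages were taken. VO2 was expressed per kg body weight per hour, and RER was calculated as VCO2/VO2.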
# WT mice [11] = type: in vivo, mouse; conditions: single administration
# [12] = tested on: C57BL/6J WT mice kept on a high-fat diet; test: HFD-induced obese mouse model, treatment twice a week for 12 weeks; type: in vivo
# Method in brief: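 From 8 weeks of age, male and female C57BL/6J mice were fed high-fat diet for 12 weeks and given test compound (2 mg/kg) or vehicle ip twice weekly. Measurements included: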
# CNOT6L = CNOT6L (Homo sapiens, UniProt Q96LI5); test: Gel-based deadenylase assay, CNOT6L; type: biochemical
# [13] = ref Xiong et al., 2017; cited from earlier work
# [14] = male and female mice, IP twice a week
# Chain of CNOT6 (Q9ULM6 153-557): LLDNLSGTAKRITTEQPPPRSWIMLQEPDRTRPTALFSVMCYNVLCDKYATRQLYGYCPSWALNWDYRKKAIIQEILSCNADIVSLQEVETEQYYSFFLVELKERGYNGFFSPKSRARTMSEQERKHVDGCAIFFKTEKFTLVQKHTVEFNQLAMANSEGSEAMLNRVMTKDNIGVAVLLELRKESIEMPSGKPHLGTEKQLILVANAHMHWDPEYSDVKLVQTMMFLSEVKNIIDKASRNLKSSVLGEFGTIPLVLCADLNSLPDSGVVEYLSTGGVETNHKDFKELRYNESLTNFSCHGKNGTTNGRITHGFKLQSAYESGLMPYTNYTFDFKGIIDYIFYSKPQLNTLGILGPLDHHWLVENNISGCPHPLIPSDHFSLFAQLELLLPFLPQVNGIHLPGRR
# Chain of CNOT8 (Q9UFF9 whole entry): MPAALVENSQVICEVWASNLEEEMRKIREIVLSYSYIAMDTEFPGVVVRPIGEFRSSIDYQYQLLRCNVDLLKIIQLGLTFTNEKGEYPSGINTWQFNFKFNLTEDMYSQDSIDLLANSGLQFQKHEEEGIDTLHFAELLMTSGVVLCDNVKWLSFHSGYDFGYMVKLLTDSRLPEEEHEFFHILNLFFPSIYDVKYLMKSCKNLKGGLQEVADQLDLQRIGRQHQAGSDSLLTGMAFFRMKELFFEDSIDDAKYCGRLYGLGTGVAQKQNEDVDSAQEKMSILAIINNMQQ
# Chain of CNOT7 (Q9UIV1 whole entry): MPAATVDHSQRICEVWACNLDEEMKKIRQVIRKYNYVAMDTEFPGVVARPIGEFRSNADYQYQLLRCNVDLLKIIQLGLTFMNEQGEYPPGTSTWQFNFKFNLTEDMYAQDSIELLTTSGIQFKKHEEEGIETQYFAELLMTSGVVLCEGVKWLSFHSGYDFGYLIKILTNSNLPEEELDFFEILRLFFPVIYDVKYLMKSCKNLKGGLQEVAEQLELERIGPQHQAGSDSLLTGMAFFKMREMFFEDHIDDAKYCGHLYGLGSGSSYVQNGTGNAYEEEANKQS
# Chain of CNOT6L (Q96LI5 158-555): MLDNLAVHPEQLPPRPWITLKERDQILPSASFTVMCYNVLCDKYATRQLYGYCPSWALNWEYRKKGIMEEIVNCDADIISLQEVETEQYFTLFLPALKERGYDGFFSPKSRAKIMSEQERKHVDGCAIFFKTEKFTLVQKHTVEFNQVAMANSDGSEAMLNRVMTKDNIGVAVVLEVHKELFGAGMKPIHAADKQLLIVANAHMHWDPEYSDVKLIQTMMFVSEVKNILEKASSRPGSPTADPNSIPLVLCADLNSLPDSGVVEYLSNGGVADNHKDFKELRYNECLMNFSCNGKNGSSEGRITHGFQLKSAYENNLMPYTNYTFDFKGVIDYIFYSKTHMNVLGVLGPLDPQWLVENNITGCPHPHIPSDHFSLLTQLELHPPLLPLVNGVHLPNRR
molecule,measurement,setting,value
poly(I:C) [reference compound],hepatic Gdf15 mRNA,[1]; IP 10 mg/kg,increased
CC(C)=CCC(O)C1=CC(=O)c2c(O)ccc(O)c2C1=O (stereo not drawn) [iD1],inhibition of CNOT6,CNOT6,modestly inhibited
same,inhibition of CNOT7,CNOT7,did not inhibit
same,inhibition of CNOT8,CNOT8,did not inhibit
same,EC50,[2]; read-out: EC50 for Fgf21 mRNA,2080 nM
same,EC50,[2]; read-out: EC50 for Gdf15 mRNA,1110 nM
same,"levels of hepatokine mRNAs (GDF15, FGF21, INHBE, ADM, ADAMTS1, HBEGF)","[2]; mouse primary hepatocytes and Huh7 cells, dose- and time-dependent",increased
same,EC50,"[3]; Huh-7, read-out: EC50 for FGF21 mRNA",1610 nM
same,EC50,"[3]; Huh-7, read-out: EC50 for GDF15 mRNA",530 nM
same,GDF15 and FGF21 protein abundance,[3]; Huh7 cells,increased
same,effects of thapsigargin and WY-14643 on GDF15 and FGF21 mRNA levels,"[3]; combination, Huh7 cells, 6 h",potentiated
same,degradation of GDF15 and FGF21 mRNAs,[4],potently suppressed degradation
same,promoter activity of GDF15 and FGF21 genes,[5],did not alter
same,decrease of luciferase activity by 3' UTRs of GDF15/FGF21 mRNAs,[6],reversed
same,global translation,[7],did not affect
same,translational efficacy of Gdf15 and Fgf21 mRNAs,[7],not affected
same,levels of hepatic Gdf15 and Fgf21 mRNAs and serum GDF15 and FGF21 proteins,"[1]; 3 h after one-time IP injection, 2 mg/kg",significantly increased
same,degradation of Gdf15 and Fgf21 mRNAs post-exercise,"[1]; 3 h post-exercise recovery period, liver",attenuated degradation
same,Fgf21 mRNA suppression induced by refeeding,"[1]; liver, refed after 24 h fasting",attenuated
same,"effects on food intake, body weight, serum triglycerides, ketone bodies, hepatic Gdf15 and Fgf21 mRNAs in Cnot6l−/− mice",WT mice [8]; Cnot6l whole-body KO mice,did not induce significant effects
same,ED50,WT mice [8]; read-out: EC50 for body weight,1.23 mg/kg
same,ED50,WT mice [8]; read-out: EC50 for food intake,1.43 mg/kg
same,body weight,WT mice [8]; single administration,significantly reduced
same,c-Fos staining within NTS and AP,[9]; 3 h after administration,robust c-Fos staining
same,c-Fos staining within PVN in the hypothalamus,[9]; after administration,Robust c-Fos staining
same,oxygen consumption,"WT mice [10]; fasted condition, relative to Veh",consumed more oxygen
same,respiratory exchange rate (RER),WT mice [10]; fed condition,significantly reduced
same,serum insulin levels,WT mice [11],decrease
same,serum ketone body levels,WT mice [11],increasing
same,serum triglycerides,WT mice [11],reduced
same,"obesity-induced hyperlipidemia, hyperglycemia, and hyperinsulinemia",[12]; HFD,ameliorated
same,hepatic steatosis and lipid accumulation in adipose tissues,[12]; HFD obese mice,reversed
same,insulin sensitivity and glucose tolerance,"[12]; HFD, long-term treatment, ITT and GTT",improved
same,HFD-induced gain of body weight,[12]; [14],dramatically decreased
same,food intake on HFD,[12]; [14],suppressed
"Cc1cccc(Nc2cc(Cl)nc(SCC(=O)O)n2)c1C [WY-14643, reference compound]",FGF21 mRNA in Huh7 cells,"[3]; 200 μM, 6 h",increased
"C/C=C(/C)C(=O)O[C@H]1C(C)=C2[C@H]([C@@H]1OC(=O)CCCCCCC)[C@@](C)(OC(C)=O)C[C@H](OC(=O)CCC)[C@@]1(O)[C@H]2OC(=O)[C@@]1(C)O [thapsigargin, reference compound]",GDF15 mRNA in Huh7 cells,"[3]; 1 μM, 6 h",increased
Nc1ncnc2c1ncn2[C@@H]1O[C@H](COP(=O)(O)O)[C@@H](O)[C@H]1O [AMP],IC50,CNOT6L,76300 nM
B1,half-life of circulating protein,[13],3 h
